In ChEMBL document CHEMBL2040755, “Diverse combinatorial design, synthesis and in vitro evaluation of new HEPT analogues as potential non-nucleoside HIV-1 reverse transcription inhibitors” (Eur J Med Chem, 2012):
Values after ≈ are worked out from the molar mass of the structure shown.

How the values were obtained:
[1] = tested on: Human immunodeficiency virus 1; test: Antiviral activity against HIV1 NL4-3 infected in human MT4 cells assessed as inhibition of virus-induced cytopathic effect after 5 days; type: functional, organism-based; conditions: Human immunodeficiency virus 1, NL4-3, MT4, 120 h
Outline: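 HIV-1 NL4-3 titered in MT-4 cells after acute infection. Infected cells were exposed to various concentrations of compound and grown 5 days. Protection from virus-induced cytopathic effect was read as viable cell number by tetrazolium (MTT) colorimetry, giving EC50.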

[2] = Cytotoxicity against human MT4 cells after 5 days by MTT assay; type: cell-based
Outline: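 Uninfected MT-4 cells exposed to various compound concentrations and allowed to proliferate 5 days. Viable cells quantified by tetrazolium-based colorimetric (MTT) method to give CC50.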

[3] = Selectivity index, ratio of CC50 for human MT4 cells to EC50 for HIV1 NL4-3; type: toxicity, cell-based; conditions: read-out: Ratio CC50/EC50
Outline: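 SI taken as CC50 in uninfected MT-4 cells over EC50 against HIV-1 NL4-3. Both came from parallel 5-day MTT viability read-outs, in mock-infected and in infected cells exposed to various compound concentrations.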

[4] = tested on: Human immunodeficiency virus 1; test: Ratio of HEPT EC50 to compound EC50 for HIV1 NL4-3; type: functional

Compound: Cc1ccc(C)c(Cn2c(Sc3cccc(N)c3)cc(=O)[nH]c2=O)c1
- EC50 [1]: > 71 µM
- CC50 at 120 h [2]: > 25 µg/mL

Compound: Cc1c(Sc2c(Cl)cccc2Cl)n(COCC[Si](C)(C)C)c(=O)[nH]c1=O
- EC50 [1]: > 21.3 µM
- CC50 at 120 h [2]: 9.2 µg/mL (≈ 21.2 µM)

Compound: Cc1c(Sc2cccc(Cl)c2)n(COCC[Si](C)(C)C)c(=O)[nH]c1=O
- EC50 [1]: > 24.9 µM
- CC50 at 120 h [2]: 9.9 µg/mL (≈ 24.8 µM)

Compound: Cc1cn([C@H]2C[C@H](N=[N+]=[N-])[C@@H](CO)O2)c(=O)[nH]c1=O [ZIDOVUDINE]
- EC50 [1]: 0.004 µM
- CC50 at 120 h [2]: > 1 µg/mL
- selectivity ratio [3]: > 1000

Compound: Cc1ccc(C)c(Cn2c(Sc3cccc(Cl)c3)cc(=O)[nH]c2=O)c1
- EC50 [1]: > 67 µM
- CC50 at 120 h [2]: > 25 µg/mL

Compound: CCOCn1c(Sc2ccccc2)c(C)c(=O)[nH]c1=O
- EC50 [1]: 0.086 µM
- CC50 at 120 h [2]: > 25 µg/mL
- selectivity ratio [3]: > 1000
- Ratio EC50 [4]: 38

Compound: Cc1c(Sc2ccccc2)n(COCC[Si](C)(C)C)c(=O)[nH]c1=O
- EC50 [1]: > 27.3 µM
- CC50 at 120 h [2]: 9.9 µg/mL (≈ 27.2 µM)

Compound: Cc1ccc(C)c(Cn2c(Sc3ccccc3)cc(=O)[nH]c2=O)c1
- EC50 [1]: > 74 µM
- CC50 at 120 h [2]: > 25 µg/mL

Compound: CCOCn1c(Sc2ccccc2)c(C)c(=S)[nH]c1=O
- EC50 [1]: 1.9 µM
- CC50 at 120 h [2]: 2.38 µg/mL (≈ 7.72 µM)
- selectivity ratio [3]: > 4

Compound: C[Si](C)(C)CCOCn1c(Sc2cccc(Cl)c2)cc(=O)[nH]c1=O
- EC50 [1]: > 30 µM
- CC50 at 120 h [2]: 11.6 µg/mL (≈ 30.1 µM)

Compound: CCOCn1c(Sc2c(Cl)cccc2Cl)cc(=O)[nH]c1=O
- EC50 [1]: > 72 µM
- CC50 at 120 h [2]: > 25 µg/mL

Compound: Cc1ccc(C)c(Cn2c(Sc3cccc(N)c3)c(C)c(=O)[nH]c2=O)c1
- EC50 [1]: 5.2 µM
- CC50 at 120 h [2]: > 25 µg/mL
- selectivity ratio [3]: > 13

Compound: Cc1ccc(C)c(Cn2c(Sc3c(Cl)cccc3Cl)cc(=O)[nH]c2=O)c1
- EC50 [1]: > 61 µM
- CC50 at 120 h [2]: > 25 µg/mL

Compound: Cc1ccc(C)c(Cn2c(Sc3ccccc3)c(C)c(=O)[nH]c2=O)c1
- EC50 [1]: 3.57 µM
- CC50 at 120 h [2]: > 25 µg/mL
- selectivity ratio [3]: > 20

Compound: C[Si](C)(C)CCOCn1c(Sc2c(Cl)cccc2Cl)cc(=O)[nH]c1=O
- EC50 [1]: > 25.2 µM
- CC50 at 120 h [2]: 10.6 µg/mL (≈ 25.3 µM)

Compound: CCOCn1c(Sc2cccc(Cl)c2)cc(=O)[nH]c1=O
- EC50 [1]: > 80 µM
- CC50 at 120 h [2]: > 25 µg/mL

Compound: O=C1Nc2ccc(Cl)cc2[C@@](C#CC2CC2)(C(F)(F)F)O1 [EFAVIRENZ]
- CC50 at 120 h [2]: > 1 µg/mL

Compound: CCOCn1c(Sc2cccc(N)c2)c(C)c(=O)[nH]c1=O
- EC50 [1]: 1.3 µM
- CC50 at 120 h [2]: > 25 µg/mL
- selectivity ratio [3]: > 63

Compound: Cc1ccc(C)c(Cn2c(Sc3c(Cl)cccc3Cl)c(C)c(=O)[nH]c2=O)c1
- EC50 [1]: > 59 µM
- CC50 at 120 h [2]: > 25 µg/mL

Compound: C[Si](C)(C)CCOCn1c(Sc2cccc(N)c2)cc(=O)[nH]c1=O
- EC50 [1]: > 68 µM
- CC50 at 120 h [2]: > 25 µg/mL

Compound: CCOCn1c(Sc2cccc(Cl)c2)c(C)c(=O)[nH]c1=O
- EC50 [1]: 0.046 µM
- CC50 at 120 h [2]: > 25 µg/mL
- selectivity ratio [3]: > 1670
- Ratio EC50 [4]: 67

Compound: Cc1ccnc2c1NC(=O)c1cccnc1N2C1CC1 [NEVIRAPINE]
- CC50 at 120 h [2]: > 5 µg/mL

Compound: C[Si](C)(C)CCOCn1c(Sc2ccccc2)cc(=O)[nH]c1=O
- EC50 [1]: > 71 µM
- CC50 at 120 h [2]: > 25 µg/mL

Compound: CCOCn1c(Sc2cccc(N)c2)cc(=O)[nH]c1=O
- EC50 [1]: > 85 µM
- CC50 at 120 h [2]: > 25 µg/mL

Compound: Cc1c(Sc2ccccc2)n(COCCO)c(=O)[nH]c1=O [HEPT]
- EC50 [1]: 3.28 µM
- CC50 at 120 h [2]: > 25 µg/mL
- selectivity ratio [3]: > 25

Compound: CCOCn1c(Sc2ccccc2)cc(=O)[nH]c1=O
- EC50 [1]: > 90 µM
- CC50 at 120 h [2]: > 25 µg/mL

Compound: CCOCn1c(Sc2c(Cl)cccc2Cl)c(C)c(=O)[nH]c1=O
- EC50 [1]: 4.7 µM
- CC50 at 120 h [2]: > 25 µg/mL
- selectivity ratio [3]: > 15

Compound: Cc1c(Sc2cccc(Cl)c2)n(COCCO)c(=O)[nH]c1=O
- EC50 [1]: 1.2 µM
- CC50 at 120 h [2]: > 25 µg/mL
- selectivity ratio [3]: > 60

Compound: CCOCn1c(Sc2cccc(Cl)c2)c(C)c(=S)[nH]c1=O
- EC50 [1]: > 4.96 µM
- CC50 at 120 h [2]: 1.7 µg/mL (≈ 4.96 µM)

Compound: Cc1c(Sc2cccc(N)c2)n(COCC[Si](C)(C)C)c(=O)[nH]c1=O
- EC50 [1]: 1.15 µM
- CC50 at 120 h [2]: > 25 µg/mL
- selectivity ratio [3]: > 57

Compound: Cc1ccc(C)c(Cn2c(Sc3cccc(Cl)c3)c(C)c(=O)[nH]c2=O)c1
- EC50 [1]: 0.868 µM
- CC50 at 120 h [2]: 13.6 µg/mL (≈ 35.2 µM)
- selectivity ratio [3]: > 40
